Reference: ChEMBL document CHEMBL4184152, “Thioether-stapled macrocyclic inhibitors of the EH domain of EHD1” (Bioorg Med Chem, 2018)
The source made the active and inactive calls. The rule behind the calls is not given here. Where a SMILES comes first, the peptide text is derived from it.

Columns and labels:
[1] = target: T1, EH domain-containing protein 1 (Homo sapiens, UniProt Q9H4M9); assay: Binding affinity to GST-fused EHD1 EH domain (unknown origin) expressed in Escherichia coli BL21 cells measured after 1 hr in presence of 15 mM NaCl by fluorescence polarization assay
T1 sequence (Q9H4M9 whole entry): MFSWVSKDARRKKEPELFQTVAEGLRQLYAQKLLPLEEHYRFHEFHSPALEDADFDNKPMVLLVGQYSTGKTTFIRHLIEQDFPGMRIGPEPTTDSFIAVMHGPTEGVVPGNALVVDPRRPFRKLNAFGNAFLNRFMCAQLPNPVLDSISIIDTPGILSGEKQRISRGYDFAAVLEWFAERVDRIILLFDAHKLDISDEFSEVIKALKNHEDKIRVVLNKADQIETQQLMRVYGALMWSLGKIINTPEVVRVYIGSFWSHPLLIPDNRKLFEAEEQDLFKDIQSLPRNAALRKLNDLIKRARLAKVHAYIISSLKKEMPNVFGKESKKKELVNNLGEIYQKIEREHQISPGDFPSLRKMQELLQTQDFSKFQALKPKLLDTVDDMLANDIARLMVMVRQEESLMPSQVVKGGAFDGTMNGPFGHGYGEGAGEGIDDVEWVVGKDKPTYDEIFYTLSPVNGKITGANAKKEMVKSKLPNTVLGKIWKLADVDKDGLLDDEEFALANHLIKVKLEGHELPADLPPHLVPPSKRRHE
Method in brief: (§1)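 NaCl was 15 mM or 150 mM. Polarization was read 1 h after probe addition and re-read later to confirm equilibrium. Kd came from curve fits; technical triplicates, three independent experiments.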

[2] = target: T1, EH domain-containing protein 1; assay: Binding affinity to GST-fused EHD1 EH domain (unknown origin) expressed in Escherichia coli BL21 cells measured after 1 hr in presence of 150 mM NaCl by fluorescence polarization assay; method in brief: as §1
[3] = target: T2, Epidermal growth factor receptor substrate 15 (Homo sapiens, UniProt P42566); assay: Binding affinity to GST-fused Eps15 EH2 domain (unknown origin) expressed in Escherichia coli BL21 cells under high salt condition by fluorescence polarization assay
T2 sequence (P42566 whole entry): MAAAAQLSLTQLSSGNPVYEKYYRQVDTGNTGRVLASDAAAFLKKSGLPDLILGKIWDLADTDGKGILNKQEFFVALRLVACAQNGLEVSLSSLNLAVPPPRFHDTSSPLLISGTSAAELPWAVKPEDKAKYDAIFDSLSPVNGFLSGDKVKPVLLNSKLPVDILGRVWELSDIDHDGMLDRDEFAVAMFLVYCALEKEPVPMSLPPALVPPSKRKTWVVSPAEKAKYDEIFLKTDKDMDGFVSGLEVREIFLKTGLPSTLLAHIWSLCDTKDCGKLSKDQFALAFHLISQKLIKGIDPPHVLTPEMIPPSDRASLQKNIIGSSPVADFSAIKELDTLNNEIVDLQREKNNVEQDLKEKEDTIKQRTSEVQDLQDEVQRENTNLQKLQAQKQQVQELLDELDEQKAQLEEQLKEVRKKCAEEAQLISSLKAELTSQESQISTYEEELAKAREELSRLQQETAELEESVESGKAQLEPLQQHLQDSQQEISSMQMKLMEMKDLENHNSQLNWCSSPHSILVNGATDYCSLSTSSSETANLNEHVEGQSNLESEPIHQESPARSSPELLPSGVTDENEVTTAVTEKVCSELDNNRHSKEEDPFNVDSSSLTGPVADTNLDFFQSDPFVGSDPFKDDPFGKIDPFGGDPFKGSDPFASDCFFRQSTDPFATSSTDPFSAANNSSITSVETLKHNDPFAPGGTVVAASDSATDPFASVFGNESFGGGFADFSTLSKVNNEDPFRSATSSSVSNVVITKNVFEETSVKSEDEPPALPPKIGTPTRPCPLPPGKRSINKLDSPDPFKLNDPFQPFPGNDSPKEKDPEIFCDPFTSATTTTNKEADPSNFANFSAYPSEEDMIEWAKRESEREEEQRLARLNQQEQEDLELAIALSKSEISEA
Method in brief: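 Eps15-EH2 protein concentration was set by A280 using an extinction coefficient of 13980 M-1cm-1. Binding of fluorescein-labeled peptides to Eps15-EH2 was measured in an FP direct binding format with varying protein concentration.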

[4] = species: Homo sapiens; assay: Selectivity ratio of IC50 for GST-fused Eps15 EH2 domain (unknown origin) expressed in Escherichia coli BL21 cells to IC50 for GST-fused EHD1 EH domain (unknown origin)
[5] = target: T3, EH domain-containing protein 1 (Homo sapiens) (UniProt Q9H4M9); assay: Inhibition of EHD1-EH in human HeLa cells assessed as reduction in internalized transferrin-488 recycling at 50 uM measured after 60 mins by pulse-chase method; format: cell-based
T3 sequence (whole entry): T1 sequence (Q9H4M9 whole entry)
Method in brief: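 HeLa cells were grown in DMEM/10% FBS to 80% confluence, then starved 30 min in DMEM with 0.5% BSA. Cells got a 60-min pulse with Tf-488 (25 µg/mL), with inhibitor present. A 30-min chase followed with 2 mg/mL unlabeled transferrin plus inhibitor, 0.2% DMSO final. Cells were washed in cold PBS, trypsinized and fixed. Flow cytometry counted 10,000 live cells; 50 µM primaquine was the positive control.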

SMILES	Kd [1]	Kd [2]	IC50 [3]	Ratio IC50 [4]	inhibition [5]
CC(=O)N(CCCC[C@@H]1NC(=O)CNC(=O)[C@H](CCC(=O)O)NC(=O)[C@H](CCC(=O)O)NC(=O)[C@H](Cc2ccccc2)NC(=O)[C@@H]2CCCN2C(=O)[C@H](CC(N)=O)NC(=O)[C@H](Cc2ccc(O)cc2)NC1=O)C(=O)c1ccccc1-c1c2ccc(=O)cc-2oc2cc(O)ccc12 (HELM PEPTIDE1{E.E.G.[CC(=O)N(CCCC[C@H](N[*:1])C(=O)[*:2])C(=O)c1ccccc1-c1c2ccc(=O)cc-2oc2cc(O)ccc12].Y.N.P.F}$PEPTIDE1,PEPTIDE1,1:R1-8:R2$$$V2.0)	3 µM	15.1 µM	> 100 µM	15	
COc1cc(NC(C)CCCN)c2ncccc2c1 (configuration not stated)					Active
C#CCCC(=O)N[C@H]1CSCc2ccc(cc2)CSCCNC(=O)[C@H](CCC(=O)O)NC(=O)[C@H](CCC(=O)O)NC(=O)[C@H](Cc2ccccc2)NC(=O)[C@@H]2CCCN2C(=O)[C@H](CC(N)=O)NC(=O)[C@H](Cc2ccc(O)cc2)NC1=O (HELM PEPTIDE1{[C#CCCC(=O)[*:2]].C.Y.N.P.F.E.E}|CHEM1{[c1cc(C[*:1])ccc1CSCCN[*:2]]}$PEPTIDE1,CHEM1,2:R3-1:R1|PEPTIDE1,CHEM1,8:R2-1:R2$$$V2.0)					inactive
NC(=O)C[C@@H]1NC(=O)[C@H](Cc2ccc(O)cc2)NC(=O)CNC(=O)CNC(=O)[C@H](CCC(=O)O)NC(=O)[C@H](CCC(=O)O)NC(=O)[C@H](Cc2ccccc2)NC(=O)[C@@H]2CCCN2C1=O (HELM PEPTIDE1{Y.N.P.F.E.E.G.G}$PEPTIDE1,PEPTIDE1,1:R1-8:R2$$$V2.0)					inactive
